What was measured:
[1] = molecular target: T1, Alpha-1A adrenergic receptor (Homo sapiens, UniProt P35348); assay: Displacement of [3H]prazosin from human alpha1A adrenergic receptor expressed in CHO cell membranes after 30 mins by rapid filtration method
T1 sequence (P35348 whole entry): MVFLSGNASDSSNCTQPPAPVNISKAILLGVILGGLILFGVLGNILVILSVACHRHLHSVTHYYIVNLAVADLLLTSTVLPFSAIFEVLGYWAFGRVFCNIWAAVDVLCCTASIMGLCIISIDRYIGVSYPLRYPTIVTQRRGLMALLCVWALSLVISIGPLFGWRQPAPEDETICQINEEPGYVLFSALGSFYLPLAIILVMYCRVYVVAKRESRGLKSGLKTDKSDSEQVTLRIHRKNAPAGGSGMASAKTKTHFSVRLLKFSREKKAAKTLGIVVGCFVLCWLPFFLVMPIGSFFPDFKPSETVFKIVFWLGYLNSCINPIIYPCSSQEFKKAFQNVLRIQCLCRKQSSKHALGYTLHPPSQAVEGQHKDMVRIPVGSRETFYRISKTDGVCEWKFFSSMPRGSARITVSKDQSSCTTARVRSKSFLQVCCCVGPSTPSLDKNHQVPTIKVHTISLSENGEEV
In short: (§1)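 Membranes (30 μg protein) from CHO cells stably transfected with the human α1a, α1b or α1d receptor. Incubated 30 min at 25 °C in 50 mM Tris-HCl pH 7.4 with 0.1–0.4 nM [3H]prazosin and competitor 1 pM–10 μM. Nonspecific binding defined by 10 μM phentolamine. Stopped by rapid filtration through PEI-treated filters. IC50 converted to Ki by Cheng-Prusoff; pKi from 2–3 experiments in triplicate.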

[2] = molecular target: T2, Alpha-1D adrenergic receptor (Homo sapiens, UniProt P25100); assay: Displacement of [3H]prazosin from human alpha1D adrenergic receptor expressed in CHO cell membranes after 30 mins by rapid filtration method; in short: as §1
T2 sequence (P25100 whole entry): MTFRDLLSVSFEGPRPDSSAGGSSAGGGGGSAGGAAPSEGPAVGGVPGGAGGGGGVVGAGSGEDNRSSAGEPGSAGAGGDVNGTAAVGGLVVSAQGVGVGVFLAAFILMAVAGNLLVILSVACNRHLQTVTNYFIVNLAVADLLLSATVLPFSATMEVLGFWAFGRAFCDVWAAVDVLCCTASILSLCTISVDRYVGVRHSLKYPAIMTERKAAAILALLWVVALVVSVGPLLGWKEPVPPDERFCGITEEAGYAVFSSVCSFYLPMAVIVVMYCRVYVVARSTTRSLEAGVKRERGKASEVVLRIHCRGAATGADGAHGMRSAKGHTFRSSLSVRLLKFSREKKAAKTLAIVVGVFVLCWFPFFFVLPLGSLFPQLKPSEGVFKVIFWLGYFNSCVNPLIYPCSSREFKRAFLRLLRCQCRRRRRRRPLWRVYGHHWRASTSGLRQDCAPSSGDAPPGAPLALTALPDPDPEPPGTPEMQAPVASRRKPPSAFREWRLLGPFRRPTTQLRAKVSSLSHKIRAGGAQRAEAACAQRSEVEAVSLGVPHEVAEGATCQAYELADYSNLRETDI

[3] = molecular target: T3, Alpha-1A adrenergic receptor (Rattus norvegicus, UniProt P43140); assay: Antagonist activity at alpha1A adrenergic receptor in Wistar rat prostatic rat vas deferens assessed as inhibition of noradrenaline-induced contraction preincubated for 30 mins followed by noradrenaline addition measured after 45 mins in presence of cocaine hydrochloride; assay type: functional; conditions: read-out: pA2 (converted)
T3 sequence (P43140 whole entry): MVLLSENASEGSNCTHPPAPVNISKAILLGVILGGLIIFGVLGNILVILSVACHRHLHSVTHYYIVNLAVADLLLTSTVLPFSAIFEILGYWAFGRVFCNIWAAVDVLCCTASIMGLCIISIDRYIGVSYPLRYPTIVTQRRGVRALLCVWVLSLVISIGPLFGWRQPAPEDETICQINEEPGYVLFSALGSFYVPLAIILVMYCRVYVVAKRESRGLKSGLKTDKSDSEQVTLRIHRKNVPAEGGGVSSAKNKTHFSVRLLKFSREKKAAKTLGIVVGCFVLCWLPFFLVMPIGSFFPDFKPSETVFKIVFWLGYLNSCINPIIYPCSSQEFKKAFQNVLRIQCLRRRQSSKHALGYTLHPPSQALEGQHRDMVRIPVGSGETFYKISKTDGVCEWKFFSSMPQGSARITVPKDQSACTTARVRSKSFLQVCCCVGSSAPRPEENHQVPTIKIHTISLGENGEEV
In short: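 Prostatic rat vas deferens, 2 cm portions, held at 0.35 g in Tyrode (pH 7.4, 37 °C, 95% O2/5% CO2). Cocaine 10 μM added 20 min before the agonist. Tissue equilibrated 45 min and primed twice with 10 μM noradrenaline. Isotonic cumulative noradrenaline curves were run before and after 30 min antagonist. pA2 came from Schild plots (≥3 concentrations); otherwise pKB (van Rossum). n ≥ 4.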

[4] = molecular target: T4, Alpha-1B adrenergic receptor (Rattus norvegicus) (UniProt P15823); assay: Antagonist activity at alpha1B adrenergic receptor in Wistar rat spleen assessed as inhibition of phenylephrine-induced contraction incubated for 30 mins in presence of beta-adrenoceptor blocker propranolol hydrochloride; assay type: functional
T4 sequence (whole entry): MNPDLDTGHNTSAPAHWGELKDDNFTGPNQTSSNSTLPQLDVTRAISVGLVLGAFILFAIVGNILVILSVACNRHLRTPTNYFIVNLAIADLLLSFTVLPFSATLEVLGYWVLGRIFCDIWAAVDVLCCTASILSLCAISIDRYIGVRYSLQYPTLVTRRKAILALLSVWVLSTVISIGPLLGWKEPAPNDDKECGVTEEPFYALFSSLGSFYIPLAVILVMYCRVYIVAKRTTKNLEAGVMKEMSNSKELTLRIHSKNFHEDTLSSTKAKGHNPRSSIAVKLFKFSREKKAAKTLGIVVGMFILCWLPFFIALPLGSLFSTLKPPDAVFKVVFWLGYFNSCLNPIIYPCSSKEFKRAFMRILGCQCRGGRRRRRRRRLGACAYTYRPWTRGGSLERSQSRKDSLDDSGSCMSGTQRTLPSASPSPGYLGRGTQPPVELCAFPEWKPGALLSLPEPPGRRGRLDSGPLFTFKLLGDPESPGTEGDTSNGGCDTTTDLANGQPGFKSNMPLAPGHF
In short: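 Spleen bisected longitudinally into strips in Krebs with propranolol 4 μM, held at 1 g and equilibrated 2 h. Two isometric cumulative phenylephrine curves, each followed by 30 min washing. Third curve after 30 min vehicle or antagonist. Potency as pA2 (Schild) or pKB at one concentration (van Rossum). Responses as % of control maximum; n ≥ 4.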

[5] = molecular target: T5, Alpha-1B adrenergic receptor (Homo sapiens, UniProt P35368); assay: Displacement of [3H]prazosin from human alpha1B adrenergic receptor expressed in CHO cell membranes after 30 mins by rapid filtration method; in short: as §1
T5 sequence (P35368 whole entry): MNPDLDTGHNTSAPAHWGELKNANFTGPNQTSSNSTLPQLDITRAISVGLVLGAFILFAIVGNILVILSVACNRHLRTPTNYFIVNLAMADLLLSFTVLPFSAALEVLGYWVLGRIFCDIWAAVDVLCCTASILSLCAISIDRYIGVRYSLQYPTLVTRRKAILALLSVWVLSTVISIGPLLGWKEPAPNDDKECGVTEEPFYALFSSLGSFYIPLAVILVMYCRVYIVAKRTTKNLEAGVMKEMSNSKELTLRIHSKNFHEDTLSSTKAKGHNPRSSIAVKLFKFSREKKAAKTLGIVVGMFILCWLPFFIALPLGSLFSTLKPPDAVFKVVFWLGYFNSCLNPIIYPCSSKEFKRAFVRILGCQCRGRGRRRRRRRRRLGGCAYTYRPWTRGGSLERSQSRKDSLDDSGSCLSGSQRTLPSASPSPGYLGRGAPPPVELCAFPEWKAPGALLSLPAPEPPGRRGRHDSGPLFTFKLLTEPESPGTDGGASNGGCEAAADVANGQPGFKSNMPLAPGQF

[6] = molecular target: T5, Alpha-1B adrenergic receptor; assay: Binding affinity to human alpha1B adrenergic receptor

| Ki [1] [nM] | Ki [2] [nM] | Kb [3] [nM] | pKb [4] | Ki [5] [nM] | Ki [6] [nM] | SMILES |
| --- | --- | --- | --- | --- | --- | --- |
| 0.589 | 0.0603 | 0.589 | 9.67 | 0.0708 |  | COc1cc2nc(N3CCN(C(=O)c4ccco4)[C@@H]4CCCC[C@@H]43)nc(N)c2cc1OC |
|  |  |  | 8.86 |  | 0.135 to 0.692 | COc1cc2nc(N3CCN(C(=O)c4ccco4)[C@H]4CCCC[C@H]43)nc(N)c2cc1OC [CYCLAZOSIN] |

From ChEMBL document CHEMBL4118202, “Chiral analogues of (+)-cyclazosin as potent α1B-adrenoceptor selective antagonist” (Bioorg Med Chem, 2018)
